This is a sample that favours compounds with a hit; in the whole collection about 1.5% have one here.
PKA-R1A activ = activators of PKA-R1A holoenzyme, primary screen, biochemical, fluorescence polarization, Cy5-IP20, bovine R1A, mouse PKAc. PKA-R1A dissociation; scaled: DMSO 0%, 113 µM cGMP 100%. activation, % at 11.4 µM. 340,000 compounds, 0.083% hits. AID 504707, 2011;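 active = percent activation above the mean of all tested compounds plus 3 SD, cut at about 19% in these data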;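 also: higher means more PKAc released from R1A so a rise in polarization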
PKA-R2B activ = activators of PKA-R2B holoenzyme, primary screen, biochemical, fluorescence polarization, Cy5-IP20, human; 340,000 compounds, 0.079% hits; activation, % at 11.4 µM; cAMP-dependent protein kinase catalytic subunit beta (Homo sapiens) + cAMP-dependent …; PKA-R2B holoenzyme dissociation; R2B truncated from residue 108, S112A mutant; 0% DMSO only, 100% 113 µM cGMP;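 active = activation above a cutoff set at the mean over all compounds plus 3 SD, cut at about 18% in these data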;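 also: higher means more holoenzyme dissociation and a rise in polarization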
Rin1-Abl PPI inh = inhibitors of Rin1-Abl protein binding, primary screen, biochemical, TR-FRET; Tyrosine-protein kinase ABL1 (Homo sapiens) + Ras and Rab interactor 1 (Homo sapiens), …; inhibition, % at 7.35 µM; 360,000 compounds, 0.4% hits; in the data active = inhibition above about 5%, passing the limit was not always enough
Cardio protect = cardioprotection against H2O2-induced cell death, primary screen, uHTS, H9c2 cells, ATPLite luminescence. H9c2 cardiomyocytes, H2O2 injury protection, 2 h. protection from H2O2 cell death, % at 20 µM. 360,000 compounds, 0.63% hits. AID 588492, 2011;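 active = compounds giving at least 50% protection of heart cells from peroxide-induced death in the single-dose screen, raw or plate-pattern-corrected value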;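 also: 0% = DMSO wells with peroxide and 100% = DMSO wells without peroxide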
TbMetRS inhib = T. brucei MetRS inhibitors, primary screen, biochemical, luminescence; inhibition, % at 11.9 µM; purified T. brucei MetRS, ATP depletion, Kinase-Glo luminescence; methionyl-tRNA synthetase (Trypanosoma brucei brucei); 360,000 compounds, 0.4% hits; AID 624268, 2012;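 active = inhibition above a per-plate cutoff of the control wells' mean inhibition plus 3 SD, cut at about 5.5% in these data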;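 also: 0% = DMSO wells median and 100% = median of wells with control inhibitor compound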
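Assay system: T. brucei methionyl-tRNA synthetase, purified | Medium: HEPES buffer with MgCl2, KCl, DTT, spermine, BSA, pyrophosphatase | Compound: 11.9 µM single point | Incubation: 15 min enzyme-compound preincubation, 2 h reaction, 10 min detection, 25 °C | Measured by: Kinase-Glo luciferase luminescence reporting remaining unconsumed ATP | Measure: % inhibition normalized to control-well medians | Replication: Singlicate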
An asterisk follows results filed as active.

How did O=C(CCNC(=O)c1ccccc1)N/N=C/c1ccc([N+](=O)[O-])cc1 do in these assays?
PKA-R1A activ: -4.0; PKA-R2B activ: 5.7; Rin1-Abl PPI inh: -0.8; Cardio protect: 2.3; TbMetRS inhib: -0.3

Results for Cc1sc2nc(CSCC(=O)N(CCC#N)c3ccccc3F)[nH]c(=O)c2c1C ?
PKA-R1A activ: 5.3; PKA-R2B activ: -11.8; Rin1-Abl PPI inh: 1.0; Cardio protect: 59.0*; TbMetRS inhib: -0.5

Results for O=C(OCC(=O)c1c[nH]c2ccccc12)c1ccco1 ?
PKA-R1A activ: -11.1; PKA-R2B activ: -4.4; Rin1-Abl PPI inh: 0.7; Cardio protect: -6.8; TbMetRS inhib: -0.6

What do the screens show for `CCOc1ccc(-n2c(O)c(/C=N/NC(=O)C3COc4ccccc4O3)c3ccccc3c2=O)cc1` (stereo unspecified)?
PKA-R1A activ: 0.8; PKA-R2B activ: 1.0; Rin1-Abl PPI inh: -5.4; Cardio protect: 55.7*; TbMetRS inhib: 0.7

What do the screens show for `Cc1c(C#N)c(N)nc2c3c(sc12)NC(=O)CC3c1ccccc1` (stereo unspecified)?
PKA-R1A activ: 5.5; PKA-R2B activ: 4.7; Rin1-Abl PPI inh: -1.7; Cardio protect: 50.3*; TbMetRS inhib: -0.6

What do the screens show for `COc1cc(-c2nnc(-c3cc(-c4ccccc4)nc4ccccc34)o2)cc(OC)c1OC`?
PKA-R1A activ: -4.9; PKA-R2B activ: -9.4; Rin1-Abl PPI inh: 1.4; Cardio protect: 56.3*; TbMetRS inhib: -1.0

Results for COc1cc(/C=N\NC(=O)C2COc3ccccc3O2)cc(OC)c1O (stereo unspecified) ?
PKA-R1A activ: -21.4; PKA-R2B activ: -12.6; Rin1-Abl PPI inh: -0.1; Cardio protect: -0.8; TbMetRS inhib: -1.0

What do the screens show for `COc1cccc(C2CCCCN(C)C2=O)c1` (stereo unspecified)?
PKA-R1A activ: -4.1; PKA-R2B activ: 0.7; Rin1-Abl PPI inh: 0.7; Cardio protect: -2.2; TbMetRS inhib: -0.6

How did CC(=O)c1cccc(NC(=O)Cn2cnc(S(=O)(=O)N3CCC(C)CC3)c2)c1 do in these assays?
PKA-R1A activ: -4.0; PKA-R2B activ: -8.7; Rin1-Abl PPI inh: -1.2; Cardio protect: -2.8; TbMetRS inhib: -0.6

How did O=C(CCC(=O)N1CCOc2ccccc21)NCCc1ccccc1 do in these assays?
PKA-R1A activ: 1.9; PKA-R2B activ: -0.7; Rin1-Abl PPI inh: -0.8; Cardio protect: -6.3; TbMetRS inhib: -0.2

Results for Oc1ccc(Br)cc1C=Nc1ccc(Cl)cc1 ?
PKA-R1A activ: -1.2; PKA-R2B activ: 3.1; Rin1-Abl PPI inh: -1.4; Cardio protect: 50.0*; TbMetRS inhib: -0.2

What do the screens show for `COc1cc(-c2nnc(-c3cc(OC)c(OC)c(OC)c3)o2)cc(OC)c1OC`?
PKA-R1A activ: -1.6; PKA-R2B activ: -5.4; Rin1-Abl PPI inh: -4.9; Cardio protect: 65.5*; TbMetRS inhib: -1.3

What do the screens show for `C/C(=N\NC1=N[C@H]2CS(=O)(=O)C[C@H]2S1)c1ccccc1`?
Rin1-Abl PPI inh: -4.1; Cardio protect: 2.5; TbMetRS inhib: -0.4

Results for CCC(CC)c1ncc[nH]1 ?
PKA-R1A activ: 1.1; PKA-R2B activ: -1.3; Rin1-Abl PPI inh: -1.1; Cardio protect: 0.2; TbMetRS inhib: -0.2

Results for COc1cc(NC(=O)c2ccco2)c(OC)cc1NC(=O)c1cc(OC)c(OC)c(OC)c1 ?
PKA-R1A activ: -1.1; PKA-R2B activ: -6.7; Rin1-Abl PPI inh: 3.1; Cardio protect: 74.3*; TbMetRS inhib: -0.8

Results for C[C@H](NC(=O)c1ccc(Cl)cc1)C(=O)NNC(=O)c1cccs1 ?
PKA-R1A activ: 0.3; PKA-R2B activ: 1.8; Rin1-Abl PPI inh: -1.9; Cardio protect: -7.9; TbMetRS inhib: 0.0

How did O=C1CC(NS(=O)(=O)c2cccnc2)CN1c1ccc(Cl)cc1 (stereo unspecified) do in these assays?
PKA-R1A activ: -5.0; PKA-R2B activ: -7.2; Rin1-Abl PPI inh: 2.6; Cardio protect: -1.9; TbMetRS inhib: -0.3

What do the screens show for `CC(C)n1nc(C(=O)Nc2nc3ccccc3[nH]2)c2ccccc2c1=O`?
PKA-R1A activ: -2.3; PKA-R2B activ: 0.5; Rin1-Abl PPI inh: 0.3; Cardio protect: 59.6*; TbMetRS inhib: 3.5

Results for Nc1cc2[nH]c(=O)c3ccccc3c2cc1[N+](=O)[O-] ?
PKA-R1A activ: -5.9; PKA-R2B activ: -0.2; Rin1-Abl PPI inh: -16.1; Cardio protect: 81.0*; TbMetRS inhib: -0.2

Results for O=C(CCc1nc2ccccc2c(=O)[nH]1)NNC(=O)c1ccc(Cl)cc1 ?
PKA-R1A activ: -7.0; PKA-R2B activ: -11.1; Rin1-Abl PPI inh: 0.4; Cardio protect: 60.7*; TbMetRS inhib: -0.3

How did COc1cc2cc3c(N)c(C(=O)NCc4ccco4)sc3nc2cc1OC do in these assays?
PKA-R1A activ: -16.3; PKA-R2B activ: 1.2; Rin1-Abl PPI inh: -7.8; Cardio protect: 58.3*; TbMetRS inhib: -0.1

How did COc1ccc(-c2ccc3c(c2)S(=O)(=O)c2cccc(C(=O)N4CCN(c5c(Cl)cncc5Cl)CC4)c2C3=O)cc1OC do in these assays?
PKA-R1A activ: 6.1; PKA-R2B activ: -10.4; Rin1-Abl PPI inh: -1.1; Cardio protect: 66.4*; TbMetRS inhib: -0.3

What do the screens show for `Cc1ccc(C(C)C)c(OCc2ccc(C(=O)N/N=C/c3ccc(O)c(O)c3)cc2)c1`?
PKA-R1A activ: -7.0; PKA-R2B activ: -3.1; Rin1-Abl PPI inh: 6.7; Cardio protect: 97.4*; TbMetRS inhib: -0.1

Results for Clc1ccc(-c2ccc(-c3nn4c(-c5ccco5)nnc4s3)o2)cc1 ?
PKA-R1A activ: -11.7; PKA-R2B activ: 9.7; Rin1-Abl PPI inh: 1.3; Cardio protect: 25.5; TbMetRS inhib: -0.9

How did COc1ccccc1C(=O)NC(=O)COC(=O)Cn1[nH]c(=O)c2ccccc2c1=O do in these assays?
PKA-R1A activ: -6.2; PKA-R2B activ: 6.4; Rin1-Abl PPI inh: 2.9; Cardio protect: 83.7*; TbMetRS inhib: -0.3

Assay outcomes deposited in PubChem BioAssay by several laboratories.
